The source of these data is the RNAGym collection of RNA variant scans (doi:10.1126/science.aae0568).

First the molecules themselves.
B1: tRNA (parent)
chain: GUUCCGUUGGCGUAAUGGUAACGCGUCUCCCUCCUAAGGAGAAGACUGCGGGUUCGAGUCCCGUACGGAACG

Variants at the floor of the assay were thinned out.

This data set covers variants of B1. The experiment in a line: yeast fitness relative to wild type (ratio to wild type); higher = fitter; tRNA-Arg(CCU), competitive growth, 37 C, YPD. The gist of the method:
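Genotype frequency changes were the basis for Darwinian fitness relative to wild type. The frequencies came from 100-nucleotide paired-end sequencing of gene amplicons from the start population and each end population of pooled yeast strains with tRNA-Arg(CCU) gene variants at the native locus. Competition ran in YPD at 37°C for 24 hours in six replicates, genotypes needed ≥ 100 starting reads, and estimates < 0.5 were set to 0.5.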
On to U26A A42G U47C G63A, for which the yeast fitness is 0.519.
In the case of G25A A45G G52A U54A it was no more than 0.5; in that of G25C C61A C66U, no more than 0.5; in that of G25C C31A A69C, 0.585.
Then G25C A40G C61G G63A A69U, with no more than 0.5.
In the case of G25U U32C A36U G56C A65C it was no more than 0.5; in that of G25C U32C, 0.948; in that of G25C U32G, 0.655.
Consider U26A A57G C60U, for which the yeast fitness is no more than 0.5.
In the case of G25A C34G C46U U54A it was no more than 0.5.
In the case of G25C U28C A69G A70C it was no more than 0.5.
Regarding U26A C62A, the yeast fitness turned out to be 0.803.
In the case of G25A G50A C66U it was 0.629.
In the case of G25A A45C C66U G67C it was 0.608; in that of G25C G58C A65U, 0.928; in that of G25A A36U, 0.564.
In the case of G25C C55U it was 0.916.
As to G25A G41A A70U, the yeast fitness came out at 0.713.
Then G25C G39A, with 0.787; and U26A C29U C33U C62G, with 1.09.
In the case of G25C U26G C46G G51A A70U, the yeast fitness was no more than 0.5.
Regarding U26A C29G A43G A45U, the yeast fitness was no more than 0.5.
Then G25C C29G A43G C49G, with 0.647; and G25C C27A C30G, with no more than 0.5.
In the case of G25A U32A it was 0.744; in that of G25A U47C C60U, 0.587.
G25C C27G C46G C55A: the yeast fitness is no more than 0.5.
G25A A43C A70C: the yeast fitness came to 0.824.
In the case of G25A G50C U54C it was 0.627; in that of G25C C66U, 0.972.
G25C C66A: the yeast fitness worked out at 0.677.
In the case of G25C C66G it was 0.639; in that of G25A A36U A45C U54A, no more than 0.5; in that of G25A A37C C61U, 0.572.
For the variant G25C G44C C49U, the yeast fitness was 0.505.
Consider G25A C46G A65U, for which the yeast fitness stood at 0.788.
For the variant U26A C33A C34G, the yeast fitness came to 0.644.
As for G25C C33G C60A, the yeast fitness is no more than 0.5.
With U26A C33A A45C A65U G67C, the yeast fitness is no more than 0.5.
Then G25C G67A, with 1.01.
In the case of G25C C29U A45C G58A, the yeast fitness is no more than 0.5.
In the case of U26A C29U C31U G48A it was 0.596; in that of G25C G41C C46U C66U, no more than 0.5; in that of U26A C34G C49A U53C A69U, no more than 0.5.
Then U26A G41C C46U, with 0.797.
Then G25C C34U G56A, with no more than 0.5; and G25A U32A C46U A57U, with 0.609.
Turning to G25C U26A U35C, the yeast fitness is no more than 0.5.
In the case of U26A C33A A45C it was 0.55; in that of G25C C49U G51A A65C A69C, no more than 0.5; in that of G25C C29A G52A C66U, no more than 0.5.
Then G25C G39C G52C G58C, with no more than 0.5.
In the case of G25C A37U G48A C61U it was no more than 0.5; in that of G25A C29A C55A, 0.625; in that of G25A A45U U54C G58C, 0.596.
G25A A40C C55G C61A: the yeast fitness was no more than 0.5.
Then G25C C31G C34G A57C, with no more than 0.5.
U26A C30A C34A A45C: the yeast fitness is no more than 0.5.
Then U26A A70G, with 0.924; and U26A C27U, with 0.919; and U26A A40U C61U, with 0.656.
In the case of U26A C27U A65G A69G it was 0.669; in that of U26A C27A U28A C34U, no more than 0.5; in that of U26A G44C A57C A69U, 0.653.
In the case of G25A G52U it was 0.627; in that of G25A G52A, 0.572.
For the variant G25A C29G U54G C61G, the yeast fitness is no more than 0.5.
In the case of G25A C34A it was 0.77.
With G25A C34U, the yeast fitness was 0.574.
G25A C29G: the yeast fitness amounted to 0.721.
Then G25A C29U, with 0.997.
In the case of G25A A65G, the yeast fitness was found to be 0.956.
Then G25A A65C, with 1.01; and G25A G51C, with 0.575.
In the case of U26A A57C it was 0.64.
Then G25A A45G C46U, with 0.731; and U26A A43C, with 0.966.
For G25A G38C A42C, the yeast fitness is no more than 0.5.
Then G25A C46A, with 0.876; and U26A A40C C66A, with no more than 0.5; and G25A A40U, with 0.924.
Then G25A A40C, with 0.839.
Then G25U A36U C61U, with no more than 0.5; and G25A A43C G63C G67A, with no more than 0.5; and U26A C30G A37C A69C, with no more than 0.5.
On to G25A A37U U54A, for which the yeast fitness is no more than 0.5.
In the case of U26A C66A it was 0.572; in that of U26A C66U, 0.824; in that of U26A A57C C61G G67A A69U, no more than 0.5.
Then G25A G48C C62A, with 0.611; and G25C C29U C30U U35C A40C, with no more than 0.5.
In the case of G25U A36U G56C A65C C66U it was no more than 0.5; in that of G25C C34G A57G, no more than 0.5; in that of G25C C31U A65U, 0.726.
Take G25C C34G A45U: the yeast fitness is no more than 0.5.
In the case of G25C C55U A69U it was 0.609.
In the case of G25A C34U A43U it was no more than 0.5; in that of G25A G39C A57C, no more than 0.5.
Then G25C C49U U54G, with 0.58.
As for G25A C49U U59G, the yeast fitness is 0.54.
Then G25C C66U A69C, with 0.685.
With G25A C49U A70C, the yeast fitness turned out to be 0.845.
Then G25A C60G G63C, with 0.548; and G25C G41C, with 0.625.
In the case of G25C G52A it was 0.748; in that of U26A A42C C49U C60G U64C C66A, no more than 0.5.
In the case of U26A A45U it was 1.03.
On to G25A C55G U59A G63A, for which the yeast fitness is no more than 0.5.
On to G25A U26A C31U G38A A42G A43U G67C, for which the yeast fitness amounted to 0.613.
In the case of G25C C31G C62U it was 0.737; in that of U26A C34U A43U C66G, 0.628.
Then U26A A36U C49A, with no more than 0.5.
Then U26A G48C, with 0.78; and U26A G50A, with 0.875.
As to G25A A45C U53C C55U G56C C61A C66U, the yeast fitness was 0.564.
Then G25A U32A U54G G56A, with no more than 0.5; and G25C A57G, with 0.892.
In the case of G25C C49U G51A it was 0.568; in that of G25A C27G C60A, no more than 0.5; in that of G25A A37U U47G G56C, 0.601.
In the case of G25A A43G A45U C46U it was no more than 0.5; in that of G25U C29G A42C, no more than 0.5; in that of G25A C46U G50C, 0.556.
Turning to G25C C34U A37U A40U, the yeast fitness is no more than 0.5.
In the case of G25A U54A C66A it was no more than 0.5.
Then G25C A40C C49U, with 0.76.
In the case of G25C C29G A40U it was no more than 0.5; in that of G25A A42U A65C G67U, no more than 0.5.
For G25A A40C C46U, the yeast fitness came to 0.978.
In the case of G25C C27G U47C it was no more than 0.5; in that of G25C A42C C61U, no more than 0.5.
Then G25A C34G G50C C62A, with no more than 0.5; and U26A C34G A43U C49A, with no more than 0.5.
In the case of G25C U53C A65C it was 0.697; in that of G25A C31U G38C C62U, 0.697.
In the case of U26A A42G, the yeast fitness is 0.891.
In the case of U26A A42C it was 0.97; in that of U26A A43G A69C, 0.649.
In the case of G25C C60G it was 0.665; in that of G25A A70G, 1.04; in that of G25A A70U, 1.01.
In the case of G25A C29A G38A it was no more than 0.5.
U26A C55A G68C: the yeast fitness was no more than 0.5.
Turning to G25C U28C, the yeast fitness was 0.79.
In the case of G25A G44C it was 1.04; in that of G25C G50C G56A G58A, no more than 0.5; in that of G25A C27G A45U C55A, no more than 0.5.
In the case of G25C G51A it was 1.01.
Then G25A C49A, with 0.691.
As for G25A C27U C34G, the yeast fitness was found to be 0.748.
In the case of G25A C33U it was 0.655.
In the case of U26A G41C A65G G67A it was no more than 0.5; in that of G25A C30G C49U, 0.594; in that of G25C C29G A43C, no more than 0.5.
In the case of G25C C29G A43G it was no more than 0.5.
With G25C C29A A65U, the yeast fitness is 0.558.
In the case of G25A U47C G56C C60U A70U it was no more than 0.5; in that of U26A C49G G56U, no more than 0.5.
In the case of U26A A57C A70U it was no more than 0.5; in that of G25A U59A, 1.06; in that of U26A G39A, 0.87.
Consider G25C G39A G58C, for which the yeast fitness turned out to be 0.663.
Then G25A G41A G56A, with 0.871.
For the variant G25C G41C A42U C49A, the yeast fitness is no more than 0.5.
Then G25C C49G, with 0.781.
In the case of G25C C31G it was 0.704; in that of G25C C31A, 0.677.
